For 11 molecules, IC50 results are on record in ChEMBL document CHEMBL1150866, “Chemical constituents from Lippia sidoides and cytotoxic activity” (J Nat Prod, 2001).

Values after ≈ are worked out from the molar mass of the structure shown. Bounds are passed on as bounds.

Holding throughout (type): functional, cell-based
For one assay, the system named is CCRF-CEM. In words: Cytotoxicity against human CEM cells after 3 days by MTT assay. As to conditions: 72 h. An outline of the steps: (§1)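 Suspension cells were kept in RPMI1640 with 10% FBS and seeded at 0.5×10^6 cells/100 μL without preincubation. Fresh medium holding 0.39–25 μg/mL drug was added, and cells were exposed for 3 days. MTT in serum-free medium was then given for 3 h at 37 °C, the formazan dissolved in DMSO, and absorbance read at 550 nm.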

The subject of the next assay is SW1573. In words: Cytotoxicity against human SW1573 cells after 3 days by MTT assay. As to conditions: SW1573, 72 h. An outline of the steps: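 Adherent cells were grown in RPMI1640 with 10% FBS, plated at 0.2×10^5 cells/100 μL, and left 24 h to attach. Drug in fresh medium was applied at 0.39–25 μg/mL for 3 days. Viability was by MTT in serum-free medium for 3 h at 37 °C, with DMSO solubilization and absorbance at 550 nm.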
(In general: Formazan colour is commonly taken as a measure of viable cells.)

In a further assay the test system is HL-60. Put plainly: Cytotoxicity against human HL60 cells after 3 days by MTT assay. To be noted: HL-60, 72 h. An outline of the steps:
as §1

A word on the IC50: it is the concentration that inhibits the measured activity by half. High values mean lower potency, low ones higher potency. `CC(C)=CC1Oc2c(c3c(c4ccccc24)OC(C)(C)C=C3)C2=C1C(=O)c1ccccc1C2=O` (stereo unspecified) [TECOMAQUINONE]: the IC50 in the assay on CCRF-CEM, with SW1573 and in the assay with HL-60 was above 10 µg/mL throughout.
As for `CC(=O)Oc1c(-c2c3c(c4ccccc4c2OC(C)=O)OC(C)(C)C=C3)c2c(c3ccccc13)OC(C)(C)C=C2`, the IC50 in the assay on CCRF-CEM, in the assay on SW1573 and in the assay with HL-60 was above 10 µg/mL in each case.
`CC1(C)C=Cc2c(-c3c4c(c5ccccc5c3O)OC(C)(C)C=C4)c(O)c3ccccc3c2O1` [tectol]: the IC50 in the assay with CCRF-CEM turned out to be 0.78 µg/mL (≈ 1.73 µM); with HL-60, 1.79 µg/mL (≈ 3.97 µM).
As to `COc1cc2c(c3ccccc13)OC(C)(C)C=C2` [LAPACHENOL], the IC50 in the assay on CCRF-CEM, in the assay with SW1573 and with HL-60 was above 10 µg/mL in each case.
With `Cc1ccc2c(c1)C(=O)c1ccccc1C2=O` [TECTOQUINONE], the IC50 in the assay with CCRF-CEM, in the assay with SW1573 and with HL-60 was above 10 µg/mL each time.
In the case of `CC1=C[C@H]2C3=C(C(=O)c4ccccc4C3=O)[C@]3(O)c4ccccc4C(=O)[C@@]2(/C=C/C(C)(C)O)[C@H]3C1` [LIPPSIDOQUINONE], the IC50 in the assay on CCRF-CEM turned out to be 2.58 µg/mL (≈ 5.53 µM); in the assay on HL-60 it was 2.38 µg/mL (≈ 5.1 µM).
In the case of `O=c1cc(-c2ccc(O)c(O)c2)oc2cc(O[C@@H]3O[C@H](CO)[C@@H](O)[C@H](O)[C@H]3O)cc(O)c12` [GALUTEOLIN], the IC50 with CCRF-CEM, with SW1573 and in the assay on HL-60 was above 10 µg/mL in each case.
Regarding `COc1cc([C@H]2c3cc(O)c(OC)cc3C[C@@H](CO)[C@@H]2CO)ccc1O` [ISOLARICIRESINOL], the IC50 in the assay on CCRF-CEM, in the assay on SW1573 and in the assay on HL-60 was above 10 µg/mL each time.
As for `O=c1c(O)c(-c2ccc(O)c(O)c2)oc2cc(O)cc(O)c12` [QUERCETIN], the concentration for half-maximal inhibition (IC50) in the assay on CCRF-CEM, in the assay on SW1573 and in the assay on HL-60 was above 10 µg/mL throughout.
Regarding `O=c1cc(-c2ccc(O)c(O)c2)oc2cc(O)cc(O)c12` [LUTEOLIN], the IC50 with CCRF-CEM, with SW1573 and in the assay on HL-60 was above 10 µg/mL in each case.
`O=C1c2c(O)cc(O)cc2OC(c2ccc(O)c(O)c2)C1O` (stereo unspecified) [TAXIFOLIN]: the IC50 with CCRF-CEM, in the assay on SW1573 and in the assay with HL-60 was above 10 µg/mL in each case.
